The subject of series [1] is HFF. The series is described as follows: Inhibitory concentration against the growth of Toxoplasma gondii overexpressing FPPS enzyme in human foreskin fibroblast monolayer cells; (control = 0.79 uM, experiment 3). It is filed as functional, cell-based. An outline of the steps: (§1)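 FPPS-overexpressing T. gondii line: 2F clone tachyzoites (beta-galactosidase) electroporated with 50 µg ptubTgFPPS-FLAG/sagCAT. Stable lines were selected with 20 µM chloramphenicol and cloned by limiting dilution, giving 4-5-fold more FPPS by Western blot. Assay: compounds serially diluted in medium on confluent HFF; 10^4 tachyzoites/mL (filtered 3 µm, needle-passed); 48 h at 37 °C. Lysis, then CPRG read at 570 nm; IC50 from rectangular hyperbolic fit of % inhibition.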

Series [2] can be described thus: In vitro inhibitory concentration against the growth of Toxoplasma gondii in human foreskin fibroblast monolayer cells (HFF cells). In kind it is functional, cell-based. Summed up:
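T. gondii 2F clone tachyzoites expressing β-galactosidase, kept in HFF in DMEM with 10% FBS, 2 mM glutamine and 1 mM pyruvate. Confluent HFF monolayers were given serially diluted drug in medium, then 10^4 filtered, needle-passed tachyzoites/mL, and held 48 h at 37 °C. Cells were lysed at 50 °C, and CPRG turnover was read at 570 nm. IC50 came from a hyperbolic fit of % inhibition against concentration.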

A further series relates to KB. Description: Lethal dose required to inhibit the growth of human KB (nasopharyngeal carcinoma) cell line. In kind it is functional. Conditions: read-out: LD50 (the source's name).
Series [3] can be described thus: Therapeutic index (TI) value as ratio of lethal dose (LD50) to the inhibitory concentration (IC50). To be noted: human, KB cells; read-out: TI. It is filed as cell-based.
In series [4] the test system is HFF. Description: Inhibitory concentration against the growth of Toxoplasma gondii overexpressing FPPS enzyme in human foreskin fibroblast monolayer cells; (control = 1.1 uM, experiment 2). In kind it is functional, cell-based. Summed up: as §1
In series [5] the test system is HFF. Description: Inhibitory concentration against the growth of Toxoplasma gondii overexpressing FPPS enzyme in human foreskin fibroblast monolayer cells; (control = 0.60 uM, experiment 1). In kind it is functional, cell-based. An outline of the steps: as §1
Series [6] has as its system HFF. Description: Inhibitory concentration against the growth of Toxoplasma gondii overexpressing FPPS enzyme in human foreskin fibroblast monolayer cells; (control = 0.55 uM, experiment 3). It is filed as functional, cell-based. Summed up:
as §1

The subject of series [7] is HFF. Description: Inhibitory concentration against the growth of Toxoplasma gondii overexpressing FPPS enzyme in human foreskin fibroblast monolayer cells; (control = 0.62 uM, experiment 1). It is filed as functional, cell-based. Summed up:
as §1

For series [8], the system named is HFF. The series is described as follows: Inhibitory concentration against the growth of Toxoplasma gondii overexpressing FPPS enzyme in human foreskin fibroblast monolayer cells; (control = 0.15 uM, experiment 2). It is filed as functional, cell-based. An outline of the steps: as §1
The subject of series [9] is HFF. Description: Inhibitory concentration against the growth of Toxoplasma gondii overexpressing FPPS enzyme in human foreskin fibroblast monolayer cells; (control = 2.2 uM, experiment 1). It is filed as functional, cell-based. Summed up:
as §1

For series [10], the system named is HFF. Description: Inhibitory concentration against the growth of Toxoplasma gondii overexpressing FPPS enzyme in human foreskin fibroblast monolayer cells; (control = 2.4 uM, experiment 3). In kind it is functional, cell-based. An outline of the steps: as §1
Series [11] relates to HFF. Description: Inhibitory concentration against the growth of Toxoplasma gondii overexpressing FPPS enzyme in human foreskin fibroblast monolayer cells; (control = 2.5 uM, experiment 2). It is filed as functional, cell-based. Summed up:
as §1

For series [12], the system named is HFF. The series is described as follows: Inhibitory concentration against the growth of Toxoplasma gondii overexpressing FPPS enzyme in human foreskin fibroblast monolayer cells; (control = 0.30 uM, experiment 2). It is filed as functional, cell-based. Summed up: as §1
Series [13] has as its system HFF. The series is described as follows: Inhibitory concentration against the growth of Toxoplasma gondii overexpressing FPPS enzyme in human foreskin fibroblast monolayer cells; (control = 0.28 uM, experiment 3). It is filed as functional, cell-based. An outline of the steps: as §1
For series [14], the system named is HFF. Description: Inhibitory concentration against the growth of Toxoplasma gondii overexpressing FPPS enzyme in human foreskin fibroblast monolayer cells; (control = 0.12 uM, experiment 1). In kind it is functional, cell-based. Summed up:
as §1

In ChEMBL document CHEMBL1143625, “Bisphosphonate inhibitors of Toxoplasma gondi growth: in vitro, QSAR, and in vivo investigations” (J Med Chem, 2005) one finds IC50, CC50 and selectivity ratio data, which are given here for 4 compounds.

By IC50 is commonly meant the concentration that inhibits the measured activity by half.

On to `O=P(O)(O)C(O)(Cn1ccnc1)P(=O)(O)O` [ZOLEDRONIC ACID], for which the IC50 with HFF [1] worked out at 7800 nM; in [2], 790 nM; in the series on HFF [4], 8300 nM; in the series on HFF [5] it was 7800 nM. The CC50 with KB stood at 63700 nM. In [3], the selectivity ratio came out at 80.9.
On to `CCCCCCCCCC(O)(P(=O)(O)O)P(=O)(O)O`, for which the IC50 in series [2] is 550 nM; in the series on HFF [6] it was 1700 nM; in the series with HFF [7] it was 1900 nM; in the series with HFF [8], 570 nM. For the same compound, the CC50 in the series on KB is more than 892000 nM. Besides, in [3], the selectivity ratio was more than 1620.
Regarding `CCCCCCCCC(O)(P(=O)(O)O)P(=O)(O)O`, the IC50 turned out to be 2380 nM in [2], 3300 nM in the series on HFF [9], 5800 nM in the series on HFF [10] and 5800 nM with HFF [11].
Regarding `CCCCCCCCCCC(O)(P(=O)(O)O)P(=O)(O)O`, the IC50 came to 1200 nM in the series on HFF [12], 280 nM in [2], 1700 nM in the series on HFF [13] and 1100 nM in the series on HFF [14]. In addition, the CC50 in the series with KB is more than 826000 nM. Moreover, the selectivity ratio in series [3] was more than 2950.
